Assay results pooled from the literature.
Compare with care: the assays were run in different laboratories.
PROC: Vitamin K-dependent protein C (PROC, Homo sapiens, UniProt P04070)
EDNRA: Endothelin-1 receptor (EDNRA, Homo sapiens, UniProt P25101)
MALT1: Mucosa-associated lymphoid tissue lymphoma translocation protein 1 (MALT1, Homo sapiens, UniProt Q9UDY8)
PDE5A: cGMP-specific 3',5'-cyclic phosphodiesterase (PDE5A, Homo sapiens, UniProt O76074)

SMILES	target	observed	mode	method	tested at	inhibition
CCN(CC)CCCC[C@H](NC(=O)[C@H](CC(C)C)NC(=O)[C@H](C)NC(=O)[C@H](Cc1ccccc1)NC(=O)c1ccc(C(C)(C)C)cc1)C(=O)N[C@@H](CO)C(=O)OC	Cannabinoid receptor 1 (CNR1, Homo sapiens, UniProt P21554)	ligand displacement	–	radioligand	10 µM	-13%
CN(C)C(=O)COC(=O)Cc1ccc(OC(=O)c2ccc(NC(=N)N)cc2)cc1	PROC	enzyme activity	inhibitor	–	10 µM	77%
COCc1c(-c2cc3cc(C)cc(OC)c3s2)c2c(N)ncnn2c1CN1CCNC(=O)C1	EDNRA	ligand displacement	–	radioligand	10 µM	12%
C#Cc1n[nH]c2c(-c3cn(C(C)c4ccccn4)c(=O)[nH]c3=O)cc(F)cc12 (centres unmarked)	Aurora kinase B (AURKB, Homo sapiens, UniProt Q96GD4)	enzyme activity	inhibitor	–	1 µM	6.7%
N=C(N)c1ccc2cc(OC(=O)c3ccc(N=C(N)N)cc3)ccc2c1	MALT1	enzyme activity	inhibitor	–	10 µM	49%
Cn1cc(-c2cc(F)cc(N3CCn4c(cc5c4CCCC5)C3=O)c2CO)cc(Nc2ccc(N3CCN(C4COC4)CC3)cn2)c1=O	Phosphatidylinositol 4-phosphate 3-kinase C2 domain-containing subunit beta (PIK3C2B, Homo sapiens, UniProt O00750)	enzyme activity	inhibitor	–	0.1 µM	10%
[H]/N=C(/N)c1ccc(NCc2nc3cc(C(=O)N(CCC(=O)O)c4ccccn4)ccc3n2C)cc1	PROC	enzyme activity	inhibitor	–	2 µM	43%
C[C@H](C(=O)N[C@H]1COc2ccccc2[C@@H]1S(C)(=O)=O)c1ccc(F)cc1	PDE5A	enzyme activity	inhibitor	–	10 µM	-5%
CCOC(=O)c1ccc(OC(=O)CCCCCNC(=N)N)cc1	MALT1	enzyme activity	inhibitor	–	10 µM	46%
CC(C)Cn1cnc2c(N)nc3ccccc3c21	EDNRA	ligand displacement	–	radioligand	10 µM	8%
CC(C)[C@H](NC(=O)OCc1ccccc1)C(=O)N[C@@H](CCCN=C(N)N)C(=O)N1CCC[C@H]1C(=O)N[C@@H](CCCN=C(N)N)C(=O)CF	MALT1	enzyme activity	inhibitor	–	1 nM	9%
COc1cc(Nc2ncc(F)c(Nc3ccc4c(n3)NC(=O)C(C)(C)O4)n2)cc(OC)c1OC	Serine/threonine-protein kinase VRK2 (VRK2, Homo sapiens, UniProt Q86Y07)	binding	–	–	10 µM	0%
OC[C@@]12C[C@@H]1[C@@H](n1cnc3c(NC(C4CCCC4)C4CCCC4)nc(Cl)nc31)[C@H](O)[C@@H]2O	5-hydroxytryptamine receptor 2A (HTR2A, Homo sapiens, UniProt P28223)	ligand displacement	–	radioligand	10 µM	22%
Clc1ccc2c(C3CCN(CCc4c[nH]c5ccccc45)CC3)c[nH]c2c1	EDNRA	ligand displacement	–	radioligand	10 µM	-12%
CC(C)N1CCC[C@H]1CNC(=O)c1cn(C2CCCC2)c(=O)c2c1c1ccccc1n2C	Sigma non-opioid intracellular receptor 1 (SIGMAR1, Homo sapiens, UniProt Q99720)	ligand displacement	–	radioligand	10 µM	47%
CN(CCN1CCC(OC(=O)Nc2ccccc2-c2ccccc2)CC1)C(=O)c1ccc(CN2CCC(C(N)=O)CC2)cc1	Corticotropin-releasing factor receptor 1 (Rattus norvegicus, UniProt P35353)	ligand displacement	–	radioligand	1 µM	-2%
CC(C)=CCCC1(C)C=Cc2c(O)c3c(c(CC=C(C)C)c2O1)OC12C(=CC4CC1C(C)(C)OC2(C/C=C(/C)C(=O)O)C4O)C3=O (centres unmarked)	Histone-lysine N-methyltransferase EHMT1 (EHMT1, Homo sapiens, UniProt Q9H9B1)	cell-free assay	–	–	10 µM	-4%
Cc1ncc(C)n2nc(/C=C/c3nc(N4CCCC4)cc(N4CCOCC4)n3)nc12	PDE5A	enzyme activity	inhibitor	–	10 µM	38%
Cn1cc(-c2cccc(N3CCc4c(sc5c4CC(C)(C)C5)C3=O)c2CO)cc(Nc2ccncn2)c1=O	Sphingosine kinase 1 (SPHK1, Homo sapiens, UniProt Q9NYA1)	enzyme activity	inhibitor	–	1 µM	5%
O=C(Nc1cccnn1)N1CCN([C@@H]2CCOc3cc(C(F)(F)F)ccc32)CC1	Histamine H4 receptor (HRH4, Homo sapiens, UniProt Q9H3N8)	cell-free assay	–	–	20 µM	4%
